From ChEMBL document CHEMBL1135620, “Cyclosporins: structure-activity relationships for the inhibition of the human FPR1 formylpeptide receptor” (J Med Chem, 2002)

What follows are compounds tested against T1, fMet-Leu-Phe receptor (Homo sapiens, UniProt P21462) (assay: Inhibitory activity against human formylpeptide receptor (FPR) of human leukemia HL-60 cells). Settings: not given.
T1 sequence (P21462 whole entry): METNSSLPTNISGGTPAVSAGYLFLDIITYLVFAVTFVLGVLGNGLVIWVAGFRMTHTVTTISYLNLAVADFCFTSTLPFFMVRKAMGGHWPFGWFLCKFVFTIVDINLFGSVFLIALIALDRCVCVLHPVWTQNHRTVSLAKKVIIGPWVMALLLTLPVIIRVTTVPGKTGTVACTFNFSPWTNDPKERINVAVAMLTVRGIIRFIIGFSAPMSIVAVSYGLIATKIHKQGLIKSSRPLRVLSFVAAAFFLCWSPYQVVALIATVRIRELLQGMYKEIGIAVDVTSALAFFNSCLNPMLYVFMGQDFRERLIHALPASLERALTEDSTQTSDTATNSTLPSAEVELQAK
Format: cell-based
Summary of the method: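 HL-60 cells differentiated 48 h with 0.2 mM dibutyryl cAMP, washed, then treated with 5 μM cytochalasin B (5–10 min, 37 °C). Stimulated 10 min with 30 nM f-MLF. N-acetyl-β-D-glucosaminidase release read at 410 nm on p-nitrophenyl substrate after spontaneous-release subtraction. Duplicate wells; IC20/IC50 as mean ± SD of independent experiments.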
In the case of `C/C=C/C[C@@H](C)[C@@H](O)[C@H]1C(=O)N[C@@H]([C@@H](C)O)C(=O)N(C)CC(=O)N(C)[C@@H](CC(C)C)C(=O)N[C@@H](C(C)C)C(=O)N(C)[C@@H](CC(C)C)C(=O)N[C@@H](C)C(=O)N[C@](O)(C(C)C)C(=O)N(C)[C@@H](CC(C)C)C(=O)N[C@@H](CC(C)C)C(=O)N(C)[C@@H](C(C)C)C(=O)N1C`, the IC50 is reported as 2.5 µM. Compound `C/C=C/C[C@@H](C)[C@@H](O)[C@H]1C(=O)N[C@@H]([C@@H](C)O)C(=O)N(C)CC(=O)N(C)[C@@H](CC(C)C)C(=O)N[C@@H]([C@@H](C)CC)C(=O)N(C)[C@@H](CC(C)C)C(=O)N[C@@H](C)C(=O)N[C@](O)(C(C)C)C(=O)N(C)[C@@H](CC(C)C)C(=O)N[C@@H](CC(C)C)C(=O)N(C)[C@@H](C(C)C)C(=O)N1C` has an IC50 of 0.75 µM. In the case of `CCCCCC[C@H]1C(=O)N[C@@H](CC)C(=O)N(C)CC(=O)N(C)[C@@H](CC(C)C)C(=O)N[C@@H](C(C)C)C(=O)N(C)[C@@H](CC(C)C)C(=O)N[C@@H](C)C(=O)N[C@H](C)C(=O)N(C)[C@@H](CC(C)C)C(=O)N(C)[C@@H](CC(C)C)C(=O)N(C)[C@@H](C(C)C)C(=O)N1C`, the IC50 is reported as greater than 10 µM. `C/C=C/C[C@@H](C)[C@@H](O)[C@H]1C(=O)N[C@@H]([C@@H](C)O)C(=O)N(C)CC(=O)N(C)[C@@H](CC(C)C)C(=O)N[C@@H](CC(C)C)C(=O)N(C)[C@@H](CC(C)C)C(=O)N[C@@H](C)C(=O)N[C@H](C)C(=O)N(C)[C@@H](CC(C)C)C(=O)N[C@@H](C)C(=O)N(C)[C@@H](C(C)C)C(=O)N1C` showed an IC50 of 3.25 µM. Compound `C/C=C/C[C@@H](C)[C@@H](O)[C@H]1C(=O)N[C@@H]([C@@H](C)O)C(=O)N(C)CC(=O)N(C)[C@@H](CC(C)C)C(=O)N[C@@H]([C@@H](C)CC)C(=O)N(C)[C@@H](CC(C)C)C(=O)N[C@@H](C)C(=O)N[C@H](C)C(=O)N(C)[C@@H](CC(C)C)C(=O)N(C)[C@@H](CC(C)C)C(=O)N(C)[C@@H](C(C)C)C(=O)N1C` has an IC50 of 2.3 µM. Compound `C/C=C/C[C@@H](C)[C@@H](O)[C@H]1C(=O)N[C@@H](CCC)C(=O)N(C)CC(=O)N(C)[C@@H](CC(C)C)C(=O)N[C@@H](C(C)C)C(=O)N[C@@H](CC(C)C)C(=O)N[C@@H](C)C(=O)N[C@H](C)C(=O)N(C)[C@@H](CC(C)C)C(=O)N(C)[C@@H](CC(C)C)C(=O)N(C)[C@@H](C(C)C)C(=O)N1C` has an IC50 greater than 10 µM. `C/C=C/C[C@@H](C)[C@@H](O)[C@H]1C(=O)N[C@@H]([C@@H](C)O)C(=O)N(C)CC(=O)N(C)[C@@H](CC(C)C)C(=O)N[C@@H](C(C)C)C(=O)N(C)[C@@H](CC(C)C)C(=O)N[C@@H](C)C(=O)N[C@H](C)C(=O)N(C)[C@@H](CC(C)C)C(=O)N[C@@H](CC(C)C)C(=O)N(C)[C@@H](C(C)C)C(=O)N1C` showed an IC50 greater than 3 µM. Compound `CC(C)C[C@@H]1NC(=O)[C@H](CC(C)C)N(C)C(=O)[C@@](O)(C(C)C)NC(=O)[C@H](C)NC(=O)[C@H](CC(C)C)N(C)C(=O)[C@H](CC(C)C)NC(=O)[C@H](CC(C)C)N(C)C(=O)CN(C)C(=O)[C@H]([C@@H](C)O)NC(=O)[C@H]([C@H](O)[C@H](C)C/C=C/CO)N(C)C(=O)[C@H](C(C)C)N(C)C1=O` has an IC50 of 1.48 µM. `CC/C=C/C[C@@H](C)[C@@H](O)[C@H]1C(=O)N[C@@H](CC)C(=O)N(C)CC(=O)N(C)[C@@H](CC(C)(C)O)C(=O)N[C@@H](C(C)C)C(=O)N(C)[C@@H](CC(C)C)C(=O)N[C@@H](C)C(=O)N[C@H](C)C(=O)N(C)[C@@H](CC(C)C)C(=O)N(C)[C@@H](CC(C)C)C(=O)N(C)[C@@H](C(C)C)C(=O)N1C` gave an IC50 greater than 10 µM. `C/C=C/C[C@@H](C)[C@@H](O)[C@H]1C(=O)N[C@@H](CC)C(=O)N(C)CC(=O)N(C)[C@@H](CC(C)C)C(=O)N[C@@H](C(C)C)C(=O)N(C)[C@@H](CC(C)C)C(=O)N[C@@H](C)C(=O)N[C@H](C)C(=O)N(C)[C@@H](CC(C)C)C(=O)N(C)[C@@H](CC(C)C)C(=O)N(C)[C@@H](C)C(=O)N1C` showed an IC50 of 2.52 µM. `C/C=C/C[C@@H](C)[C@@H](O)[C@H]1C(=O)N[C@@H](C(C)C)C(=O)N(C)CC(=O)N(C)[C@@H](CC(C)C)C(=O)N[C@@H](C(C)C)C(=O)N(C)[C@@H](CC(C)C)C(=O)N[C@@H](C)C(=O)N[C@H](C)C(=O)N(C)[C@@H](CC(C)C)C(=O)N[C@@H](CC(C)C)C(=O)N(C)[C@@H](C(C)C)C(=O)N1C` was tested, and the IC50 was greater than 3 µM. In the case of `CC/C=C/C[C@@H](C)[C@@H](O)[C@H]1C(=O)N[C@@H](CC)C(=O)N(C)CC(=O)N(C)[C@@H](C(C)C)C(=O)N[C@@H](C(C)C)C(=O)N(C)[C@@H](CC(C)C)C(=O)N[C@@H](C)C(=O)N[C@H](C)C(=O)N(C)[C@@H](CC(C)C)C(=O)N(C)[C@@H](CC(C)C)C(=O)N(C)[C@@H](C(C)C)C(=O)N1C`, the IC50 is reported as greater than 5 µM. With `CC(C)C[C@H]1C(=O)N[C@@H](C(C)C)C(=O)N(C)[C@@H](CC(C)C)C(=O)N[C@@H](C)C(=O)N[C@H](C)C(=O)N(C)[C@@H](CC(C)C)C(=O)N(C)[C@@H](CC(C)C)C(=O)N(C)[C@@H](C(C)C)C(=O)N(C)[C@@H](CC(C)C)C(=O)N[C@@H](C(C)C)C(=O)N(C)CC(=O)N1C` the IC50 was greater than 10 µM. `C/C=C/C[C@@H](C)[C@@H](O)[C@H]1C(=O)N[C@@H]([C@@H](C)O)C(=O)N(C)CC(=O)N(C)[C@@H](CC(C)C)C(=O)N[C@@H](CC(C)C)C(=O)N(C)[C@@H](CC(C)C)C(=O)N[C@@H](C)C(=O)N[C@](O)(C(C)C)C(=O)N(C)[C@@H](CC(C)C)C(=O)N[C@@H](CC(C)C)C(=O)N(C)[C@@H](C(C)C)C(=O)N1C` gave an IC50 of 0.57 µM. Work on `C/C=C/C[C@@H](C)[C@@H](O)[C@H]1C(=O)N[C@@H](CC)C(=O)N(C)CC(=O)N(C)[C@@H](CC(C)C)C(=O)N[C@@H](C(C)C)C(=O)N[C@@H](CC(C)C)C(=O)N[C@@H](C)C(=O)N[C@H](C)C(=O)N(C)[C@@H](CC(C)C)C(=O)N[C@@H](CC(C)C)C(=O)N(C)[C@@H](C(C)C)C(=O)N1C` yielded an IC50 of 1.8 µM. `CCC[C@@H]1NC(=O)[C@H](CC(C)C)N(C)C(=O)[C@H](C(C)C)N(C)C(=O)[C@H](CC(C)C)N(C)C(=O)[C@H](CC(C)C)N(C)C(=O)[C@@H](C)NC(=O)[C@H](C)NC(=O)[C@H](CC(C)C)N(C)C(=O)[C@H](C(C)C)NC(=O)[C@H](CC(C)C)N(C)C(=O)CN(C)C1=O` was tested, and the IC50 was greater than 10 µM. Work on `C/C=C/C[C@@H](C)[C@@H](O)[C@H]1C(=O)N[C@@H](C)C(=O)N(C)CC(=O)N(C)[C@@H](CC(C)C)C(=O)N[C@@H](C(C)C)C(=O)N(C)[C@@H](CC(C)C)C(=O)N[C@@H](C)C(=O)N[C@H](C)C(=O)N(C)[C@@H](CC(C)C)C(=O)N[C@@H](CC(C)C)C(=O)N(C)[C@@H](C(C)C)C(=O)N1C` yielded an IC50 of 2.2 µM. `C/C=C/C[C@@H](C)[C@@H](O)[C@H]1C(=O)N[C@@H](CCC)C(=O)N(C)CC(=O)N(C)[C@@H](CC(C)C)C(=O)N[C@@H](CCC)C(=O)N(C)[C@@H](CC(C)C)C(=O)N[C@@H](C)C(=O)N[C@H](C)C(=O)N(C)[C@@H](CC(C)C)C(=O)N(C)[C@@H](CC(C)C)C(=O)N(C)[C@@H](C(C)C)C(=O)N1C` showed an IC50 of 3.4 µM. `C/C=C/C[C@@H](C)C[C@H]1C(=O)N[C@@H](CC)C(=O)N(C)CC(=O)N(C)[C@@H](CC(C)C)C(=O)N[C@@H](C(C)C)C(=O)N(C)[C@@H](CC(C)C)C(=O)N[C@@H](C)C(=O)N[C@H](C)C(=O)N(C)[C@@H](CC(C)C)C(=O)N(C)[C@@H](CC(C)C)C(=O)N(C)[C@@H](C(C)C)C(=O)N1C` showed an IC50 greater than 10 µM. `C/C=C/C[C@@H](C)[C@@H](O)[C@H]1C(=O)N[C@@H]([C@@H](C)O)C(=O)N(C)CC(=O)N(C)[C@@H](CC(C)C)C(=O)N[C@@H](C(C)C)C(=O)N(C)[C@@H](CC(C)C)C(=O)N[C@@H](C)C(=O)N[C@H](C)C(=O)N(C)[C@@H](CC(C)C)C(=O)N(C)[C@@H](CC(C)C)C(=O)N[C@@H](C(C)C)C(=O)N1C` showed an IC50 greater than 10 µM. `CC[C@@H]1NC(=O)[C@H](CC2CCCCC2)N(C)C(=O)[C@H](C(C)C)N(C)C(=O)[C@H](CC(C)C)N(C)C(=O)[C@H](CC(C)C)N(C)C(=O)[C@@H](C)NC(=O)[C@H](C)NC(=O)[C@H](CC(C)C)N(C)C(=O)[C@H](C(C)C)NC(=O)[C@H](CC(C)C)N(C)C(=O)CN(C)C1=O` gave an IC50 of 6.33 µM. `CC/C=C/C[C@@H](C)[C@@H](O)[C@H]1C(=O)N[C@@H](CC)C(=O)N(C)CC(=O)N(C)[C@@H](CC(C)C)C(=O)N[C@@H](C(C)C)C(=O)N(C)[C@@H](CC(C)C)C(=O)N[C@@H](C)C(=O)N[C@H](CCCCN)C(=O)N(C)[C@@H](CC(C)C)C(=O)N(C)[C@@H](CC(C)C)C(=O)N(C)[C@@H](C(C)C)C(=O)N1C` gave an IC50 of 6.3 µM. With `CC/C=C/C[C@@H](C)[C@@H](O)[C@H]1C(=O)N[C@@H](C(C)C)C(=O)N(C)CC(=O)N(C)[C@@H](CC(C)C)C(=O)N[C@@H](C(C)C)C(=O)N(C)[C@@H](CC(C)C)C(=O)N[C@@H](C)C(=O)N[C@H](C)C(=O)N(C)[C@@H](CC(C)C)C(=O)N(C)[C@@H](CC(C)C)C(=O)N(C)[C@@H](C(C)C)C(=O)N1C` the IC50 was greater than 10 µM.

Same assay, conditions: hl-60
Work on `C/C=C/C[C@@H](C)[C@@H](O)[C@H]1C(=O)N[C@@H](CC)C(=O)N(C)CC(=O)N(C)[C@@H](CC(C)C)C(=O)N[C@@H](C(C)C)C(=O)N(C)[C@@H](CC(C)C)C(=O)N[C@@H](C)C(=O)N[C@H](C)C(=O)N(C)[C@@H](CC(C)C)C(=O)N(C)[C@@H](CC(C)C)C(=O)N(C)[C@@H]([C@@H](C)CC)C(=O)N1C` yielded an IC50 greater than 10 µM. `C/C=C/C[C@@H](C)[C@@H](O)[C@H]1C(=O)N[C@@H](CC)C(=O)N(C)CC(=O)N[C@@H]([C@@H](C)CC)C(=O)N[C@@H](C(C)C)C(=O)N(C)[C@@H](CC(C)C)C(=O)N[C@@H](C)C(=O)N[C@H](C)C(=O)N(C)[C@@H](CC(C)C)C(=O)N(C)[C@@H](CC(C)C)C(=O)N(C)[C@@H](C(C)C)C(=O)N1C` gave an IC50 greater than 5 µM. Work on `CC/C=C/C[C@@H](C)[C@@H](O)[C@H]1C(=O)N[C@@H](CC)C(=O)N(C)CC(=O)N(C)[C@@H](Cc2ccccc2)C(=O)N[C@@H](C(C)C)C(=O)N(C)[C@@H](CC(C)C)C(=O)N[C@@H](C)C(=O)N[C@H](C)C(=O)N(C)[C@@H](CC(C)C)C(=O)N(C)[C@@H](CC(C)C)C(=O)N(C)[C@@H](C(C)C)C(=O)N1C` yielded an IC50 greater than 10 µM.
